From ChEMBL document CHEMBL1155769 (Antimicrob Agents Chemother, 2007)
Activity calls are given as the source filed them. The rule behind the calls is not given here.

Columns and labels:
[1] = Toxicity against human erythrocytes assessed as heme-induced hemolysis up to 30 uM in absence of heme; format: cell-based; conditions: erythrocyte
Method in brief: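 Fresh heparinized human donor erythrocytes, washed six times in PBS, pH 7.4, used as a 0.5% suspension. Drugs up to 30 µM without heme were tested. Hemolysis was followed by turbidity at 630 nm, with a cells-only well taken as 0% hemolysis.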

[2] = tested on: Plasmodium falciparum; assay: Antimalarial activity against chloroquine-sensitive Plasmodium falciparum D6 infected in human erythrocytes after 48 hrs; format: functional, organism-based; conditions: D6, 48 h
Method in brief: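 Human erythrocytes infected with chloroquine-sensitive P. falciparum clone D6, mainly rings, at 4% parasitemia and 5% hematocrit. Cultured in RPMI 1640 with 10% human AB serum, with serial drug dilutions in triplicate. Incubated 48 h at 37°C in a candle jar. Parasitized cells per 10,000 counted on Giemsa-stained thin smears. Inhibition vs drug-free control was plotted, and IC50 (µM) read graphically.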

[3] = Binding affinity to heme in HEPES buffer at pH 7.4 upto 60 uM after 30 mins by Jobs plot
[4] = Toxicity against human erythrocytes assessed as potentiation of heme-induced hemolysis at 10 uM in presence of heme; format: cell-based; conditions: erythrocyte
Method in brief: (§1)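 Washed fresh human erythrocytes (0.5% in PBS, pH 7.4) were used. Heme, either 0–20 µM with 10 µM drug or 10 µM with various drug concentrations, was preincubated 10 min in PBS, then cells were added. Plates were shaken 2 h at 37°C and read at 630 nm. Percent hemolysis was calculated relative to a cells-only control. Error bars are SD.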

[5] = Inhibition of beta-hematin formation after 16 hrs
[6] = Binding affinity to heme in phosphate buffer at pH 7.4 by Hills plot
[7] = Toxicity against human erythrocytes assessed as potentiation of heme-induced hemolysis in presence of variable concentration of heme; format: cell-based; conditions: erythrocyte; method in brief: as §1
[8] = Binding affinity to heme in HEPES buffer at pH 7.4 after 30 mins by Jobs plot
Method in brief: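 Continuous-variation (Job's) plot: drug–heme mixtures in 40% DMSO buffered with 20 mM HEPES, pH 7.4, total heme plus drug held at 10 µM. Incubated 30 min at room temperature (25°C). Differential absorbance at 400 nm was taken as mixture minus summed heme and drug absorbance. Mean ± SEM of three independent experiments.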

[9] = Binding affinity to heme in HEPES buffer at pH 7.4 upto 20 uM after 30 mins by Jobs plot
Method in brief: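 Continuous-variation (Job's) method: drug and heme mixed in 40% DMSO buffered with 20 mM HEPES, pH 7.4, at a constant combined final concentration of 10 µM. Mixtures were held 30 min at room temperature (25°C). Differential absorbance at 400 nm was taken as the mixture absorbance minus the summed heme and drug absorbances. Three independent experiments, mean ± SEM.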

Structure (SMILES)	Activity [1]	IC50 [2] [nM]	Activity [3]	Activity [4]	IC50 [5] [nM]	Ka [6] [×10⁵ /M]	Activity [7]	Activity [8]	Activity [6]	Activity [9]
COc1cc(NC(C)CCCN)c2nc(C(C)(C)C)ccc2c1 (centres undefined)	Not Active	100	Active	Dose-dependent effect	2900	0.61	–	–	–	–
COc1cc(NC(C)CCCN)c2ncccc2c1 (centres undefined) [PRIMAQUINE]	Not Active	–	–	Not Active	–	–	Not Active	inactive	inactive	–
CCN(CC)CCCC(C)Nc1ccnc2cc(Cl)ccc12 (centres undefined) [CHLOROQUINE]	Not Active	–	–	Dose-dependent effect	–	–	–	–	–	Active
